Assay results from ChEMBL document CHEMBL3860039, “Structure-Activity Relationship and Signaling of New Chimeric CXCR4 Agonists” (J Med Chem, 2016).

Key:
[1] = target: T1, C-X-C chemokine receptor type 4 (Homo sapiens, UniProt P61073); assay: Displacement of [125I]-CXCL12 from HA-tagged human recombinant CXCR4 expressed in HEK293 cells incubated for 1 hr by gamma-radiation counting analysis; assay type: cell-based
[2] = target: T1, C-X-C chemokine receptor type 4; assay: Agonist activity at HA-tagged human CXCR4 receptor expressed in HEK293 cells co-transfected with Galphai1-91-RlucII, Gbeta1, and GFP10-G-gamma1 incubated for 7 mins by Galpha1 protein activation-based BRET assay; assay type: cell-based
How it was run: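 HEK293 cells (3 × 10^6 per 100 mm dish) co-transfected via polyethylenimine with HA-hCXCR4 plus Gαi1-91-RlucII, Gβ1, GFP10-Gγ1; replated at 24 h, 100 000 cells/well. At 48 h, washed in HBSS/0.1% BSA, exposed to ligand 10−12 to 10−5 M for 7 min, then coelenterazine-400A 5 μM final; BRET2 515/400 nm ratio. EC50 (Gαi dissociation) and Emax from three experiments in triplicate.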

T1 sequence (P61073 whole entry): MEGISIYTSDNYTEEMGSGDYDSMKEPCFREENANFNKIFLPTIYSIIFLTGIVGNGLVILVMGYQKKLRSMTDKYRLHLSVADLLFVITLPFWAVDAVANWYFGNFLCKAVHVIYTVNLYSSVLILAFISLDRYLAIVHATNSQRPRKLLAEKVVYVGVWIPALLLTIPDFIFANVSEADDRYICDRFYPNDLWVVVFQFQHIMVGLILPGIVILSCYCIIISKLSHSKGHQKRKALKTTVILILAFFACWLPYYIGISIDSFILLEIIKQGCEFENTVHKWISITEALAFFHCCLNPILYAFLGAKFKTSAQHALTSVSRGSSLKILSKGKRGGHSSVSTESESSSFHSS

IC50 [1]	Compound	also measured
222 nM	CC(C)C[C@H](NC(=O)[C@H](CO)NC(=O)[C@@H](NC(=O)[C@@H]1Cc2ccccc2CN1C(=O)[C@@H](N)CCCCN)C(C)C)C(=O)N[C@@H](CO)C(=O)N[C@@H](Cc1ccc(O)cc1)C(=O)N[C@@H](CCCNC(=N)N)C(=O)N[C@@H](CO)C(=O)N[C@@H](C)C(=O)NCCCC[C@H](NC(=O)[C@@H]1CSSC[C@H](NC(=O)[C@H](Cc2ccc3ccccc3c2)NC(=O)[C@H](CCCNC(=N)N)NC(=O)[C@@H](N)CCCNC(=N)N)C(=O)N[C@@H](Cc2ccc(O)cc2)C(=O)N[C@@H](CCCNC(=N)N)C(=O)N[C@@H](CCCCN)C(=O)N[C@H](CCCCN)C(=O)N2CCC[C@H]2C(=O)N[C@@H](Cc2ccc(O)cc2)C(=O)N[C@@H](CCCNC(=N)N)C(=O)N[C@@H](CCCNC(=N)N)C(=O)N1)C(=O)O	–
678 nM	CC(C)C[C@H](NC(=O)[C@H](CO)NC(=O)[C@H](Cc1ccccc1)N(C)C(=O)[C@@H]1CCCN1C(=O)[C@@H](N)CCCCN)C(=O)N[C@@H](CO)C(=O)N[C@@H](Cc1ccc(O)cc1)C(=O)N[C@@H](CCCNC(=N)N)C(=O)N[C@@H](CO)C(=O)N[C@@H](C)C(=O)NCCCC[C@H](NC(=O)[C@@H]1CSSC[C@H](NC(=O)[C@H](Cc2ccc3ccccc3c2)NC(=O)[C@H](CCCNC(=N)N)NC(=O)[C@@H](N)CCCNC(=N)N)C(=O)N[C@@H](Cc2ccc(O)cc2)C(=O)N[C@@H](CCCNC(=N)N)C(=O)N[C@@H](CCCCN)C(=O)N[C@H](CCCCN)C(=O)N2CCC[C@H]2C(=O)N[C@@H](Cc2ccc(O)cc2)C(=O)N[C@@H](CCCNC(=N)N)C(=O)N[C@@H](CCCNC(=N)N)C(=O)N1)C(=O)O	–
437 nM	CC(C)C[C@H](NC(=O)[C@H](CO)NC(=O)[C@@H](NC(=O)[C@@H]1CCCN1C(=O)[C@@H](N)CCCCN)C(C)C)C(=O)N[C@@H](CO)C(=O)N[C@@H](Cc1ccc(O)cc1)C(=O)NCCOCCOCCOCCC(=O)NCCCC[C@H](NC(=O)[C@@H]1CSSC[C@H](NC(=O)[C@H](Cc2ccc3ccccc3c2)NC(=O)[C@H](CCCNC(=N)N)NC(=O)[C@@H](N)CCCNC(=N)N)C(=O)N[C@@H](Cc2ccc(O)cc2)C(=O)N[C@@H](CCCNC(=N)N)C(=O)N[C@@H](CCCCN)C(=O)N[C@H](CCCCN)C(=O)N2CCC[C@H]2C(=O)N[C@@H](Cc2ccc(O)cc2)C(=O)N[C@@H](CCCNC(=N)N)C(=O)N[C@@H](CCCNC(=N)N)C(=O)N1)C(=O)O	EC50 [2]: 61 nM; Emax [2]: 24%
127 nM	CC(C)C[C@H](NC(=O)[C@H](CO)NC(=O)[C@H](C(C)C)N(C)C(=O)[C@@H]1CCCN1C(=O)[C@@H](N)CCCCN)C(=O)N[C@@H](CO)C(=O)N[C@@H](Cc1ccc(O)cc1)C(=O)N[C@@H](CCCNC(=N)N)C(=O)N[C@@H](CO)C(=O)N[C@@H](C)C(=O)NCCCC[C@H](NC(=O)[C@@H]1CSSC[C@H](NC(=O)[C@H](Cc2ccc3ccccc3c2)NC(=O)[C@H](CCCNC(=N)N)NC(=O)[C@@H](N)CCCNC(=N)N)C(=O)N[C@@H](Cc2ccc(O)cc2)C(=O)N[C@@H](CCCNC(=N)N)C(=O)N[C@@H](CCCCN)C(=O)N[C@H](CCCCN)C(=O)N2CCC[C@H]2C(=O)N[C@@H](Cc2ccc(O)cc2)C(=O)N[C@@H](CCCNC(=N)N)C(=O)N[C@@H](CCCNC(=N)N)C(=O)N1)C(=O)O	–
230 nM	CC(C)C[C@H](NC(=O)[C@H](CO)NC(=O)[C@@H](NC(=O)[C@@H]1CCCN1C(=O)[C@@H](N)CCCCN)C(C)C)C(=O)N[C@@H](CO)C(=O)N[C@@H](C)C(=O)N[C@@H](CCCNC(=N)N)C(=O)N[C@@H](CO)C(=O)N[C@@H](C)C(=O)NCCCC[C@H](NC(=O)[C@@H]1CSSC[C@H](NC(=O)[C@H](Cc2ccc3ccccc3c2)NC(=O)[C@H](CCCNC(=N)N)NC(=O)[C@@H](N)CCCNC(=N)N)C(=O)N[C@@H](Cc2ccc(O)cc2)C(=O)N[C@@H](CCCNC(=N)N)C(=O)N[C@@H](CCCCN)C(=O)N[C@H](CCCCN)C(=O)N2CCC[C@H]2C(=O)N[C@@H](Cc2ccc(O)cc2)C(=O)N[C@@H](CCCNC(=N)N)C(=O)N[C@@H](CCCNC(=N)N)C(=O)N1)C(=O)O	–
171 nM	CC(C)[C@H](NC(=O)[C@@H]1CCCN1C(=O)[C@@H](N)CCCCN)C(=O)N[C@@H](CO)C(=O)N[C@@H](C)C(=O)N[C@@H](CO)C(=O)N[C@@H](Cc1ccc(O)cc1)C(=O)N[C@@H](CCCNC(=N)N)C(=O)N[C@@H](CO)C(=O)N[C@@H](C)C(=O)NCCCC[C@H](NC(=O)[C@@H]1CSSC[C@H](NC(=O)[C@H](Cc2ccc3ccccc3c2)NC(=O)[C@H](CCCNC(=N)N)NC(=O)[C@@H](N)CCCNC(=N)N)C(=O)N[C@@H](Cc2ccc(O)cc2)C(=O)N[C@@H](CCCNC(=N)N)C(=O)N[C@@H](CCCCN)C(=O)N[C@H](CCCCN)C(=O)N2CCC[C@H]2C(=O)N[C@@H](Cc2ccc(O)cc2)C(=O)N[C@@H](CCCNC(=N)N)C(=O)N[C@@H](CCCNC(=N)N)C(=O)N1)C(=O)O	–
353 nM	CC(C)C[C@H](NC(=O)[C@H](CO)NC(=O)[C@@H](NC(=O)[C@H](C)NC(=O)[C@@H](N)CCCCN)C(C)C)C(=O)N[C@@H](CO)C(=O)N[C@@H](Cc1ccc(O)cc1)C(=O)N[C@@H](CCCNC(=N)N)C(=O)N[C@@H](CO)C(=O)N[C@@H](C)C(=O)NCCCC[C@H](NC(=O)[C@@H]1CSSC[C@H](NC(=O)[C@H](Cc2ccc3ccccc3c2)NC(=O)[C@H](CCCNC(=N)N)NC(=O)[C@@H](N)CCCNC(=N)N)C(=O)N[C@@H](Cc2ccc(O)cc2)C(=O)N[C@@H](CCCNC(=N)N)C(=O)N[C@@H](CCCCN)C(=O)N[C@H](CCCCN)C(=O)N2CCC[C@H]2C(=O)N[C@@H](Cc2ccc(O)cc2)C(=O)N[C@@H](CCCNC(=N)N)C(=O)N[C@@H](CCCNC(=N)N)C(=O)N1)C(=O)O	–
137 nM	CC(C)C[C@H](NC(=O)[C@H](CO)NC(=O)[C@@H](NC(=O)C1(NC(=O)[C@@H](N)CCCCN)Cc2ccccc2C1)C(C)C)C(=O)N[C@@H](CO)C(=O)N[C@@H](Cc1ccc(O)cc1)C(=O)N[C@@H](CCCNC(=N)N)C(=O)N[C@@H](CO)C(=O)N[C@@H](C)C(=O)NCCCC[C@H](NC(=O)[C@@H]1CSSC[C@H](NC(=O)[C@H](Cc2ccc3ccccc3c2)NC(=O)[C@H](CCCNC(=N)N)NC(=O)[C@@H](N)CCCNC(=N)N)C(=O)N[C@@H](Cc2ccc(O)cc2)C(=O)N[C@@H](CCCNC(=N)N)C(=O)N[C@@H](CCCCN)C(=O)N[C@H](CCCCN)C(=O)N2CCC[C@H]2C(=O)N[C@@H](Cc2ccc(O)cc2)C(=O)N[C@@H](CCCNC(=N)N)C(=O)N[C@@H](CCCNC(=N)N)C(=O)N1)C(=O)O	–
–	CC(C)C[C@H](NC(=O)[C@H](CO)NC(=O)[C@@H](NC(=O)[C@H]1CCCN1C(=O)[C@@H](N)CCCCN)C(C)C)C(=O)N[C@@H](CO)C(=O)N[C@@H](Cc1ccc(O)cc1)C(=O)N[C@@H](CCCNC(=N)N)C(=O)N[C@@H](CO)C(=O)N[C@@H](C)C(=O)NCCCC[C@H](NC(=O)[C@@H]1CSSC[C@H](NC(=O)[C@H](Cc2ccc3ccccc3c2)NC(=O)[C@H](CCCNC(=N)N)NC(=O)[C@@H](N)CCCNC(=N)N)C(=O)N[C@@H](Cc2ccc(O)cc2)C(=O)N[C@@H](CCCNC(=N)N)C(=O)N[C@@H](CCCCN)C(=O)N[C@H](CCCCN)C(=O)N2CCC[C@H]2C(=O)N[C@@H](Cc2ccc(O)cc2)C(=O)N[C@@H](CCCNC(=N)N)C(=O)N[C@@H](CCCNC(=N)N)C(=O)N1)C(=O)O	IC50 ([1]; hek293): 151 nM
548 nM	CC(C)C[C@H](NC(=O)[C@H](CO)NC(=O)[C@@H](NC(=O)[C@@H]1CCCN1)C(C)C)C(=O)N[C@@H](CO)C(=O)N[C@@H](Cc1ccc(O)cc1)C(=O)N[C@@H](CCCNC(=N)N)C(=O)N[C@@H](CO)C(=O)N[C@@H](C)C(=O)NCCCC[C@H](NC(=O)[C@@H]1CSSC[C@H](NC(=O)[C@H](Cc2ccc3ccccc3c2)NC(=O)[C@H](CCCNC(=N)N)NC(=O)[C@@H](N)CCCNC(=N)N)C(=O)N[C@@H](Cc2ccc(O)cc2)C(=O)N[C@@H](CCCNC(=N)N)C(=O)N[C@@H](CCCCN)C(=O)N[C@H](CCCCN)C(=O)N2CCC[C@H]2C(=O)N[C@@H](Cc2ccc(O)cc2)C(=O)N[C@@H](CCCNC(=N)N)C(=O)N[C@@H](CCCNC(=N)N)C(=O)N1)C(=O)O	–
95 nM	CC(C)C[C@H](NC(=O)[C@H](CO)NC(=O)[C@@H](N)C(C)C)C(=O)N[C@@H](CO)C(=O)N[C@@H](Cc1ccc(O)cc1)C(=O)N[C@@H](CCCNC(=N)N)C(=O)N[C@@H](CO)C(=O)N[C@@H](C)C(=O)NCCCC[C@H](NC(=O)[C@@H]1CSSC[C@H](NC(=O)[C@H](Cc2ccc3ccccc3c2)NC(=O)[C@H](CCCNC(=N)N)NC(=O)[C@@H](N)CCCNC(=N)N)C(=O)N[C@@H](Cc2ccc(O)cc2)C(=O)N[C@@H](CCCNC(=N)N)C(=O)N[C@@H](CCCCN)C(=O)N[C@H](CCCCN)C(=O)N2CCC[C@H]2C(=O)N[C@@H](Cc2ccc(O)cc2)C(=O)N[C@@H](CCCNC(=N)N)C(=O)N[C@@H](CCCNC(=N)N)C(=O)N1)C(=O)O	–
267 nM	CCCC[C@H](N)C(=O)N1CCC[C@H]1C(=O)N[C@H](C(=O)N[C@@H](CO)C(=O)N[C@@H](CC(C)C)C(=O)N[C@@H](CO)C(=O)N[C@@H](Cc1ccc(O)cc1)C(=O)N[C@@H](CCCNC(=N)N)C(=O)N[C@@H](CO)C(=O)N[C@@H](C)C(=O)NCCCC[C@H](NC(=O)[C@@H]1CSSC[C@H](NC(=O)[C@H](Cc2ccc3ccccc3c2)NC(=O)[C@H](CCCNC(=N)N)NC(=O)[C@@H](N)CCCNC(=N)N)C(=O)N[C@@H](Cc2ccc(O)cc2)C(=O)N[C@@H](CCCNC(=N)N)C(=O)N[C@@H](CCCCN)C(=O)N[C@H](CCCCN)C(=O)N2CCC[C@H]2C(=O)N[C@@H](Cc2ccc(O)cc2)C(=O)NC(CCCNC(=N)N)C(=O)N[C@@H](CCCNC(=N)N)C(=O)N1)C(=O)O)C(C)C (stereo not given in full)	–
282 nM	CC(C)C[C@H](NC(=O)[C@H](CO)NC(=O)[C@@H](NC(=O)[C@@H]1CCCN1C(=O)[C@H](C)N)C(C)C)C(=O)N[C@@H](CO)C(=O)N[C@@H](Cc1ccc(O)cc1)C(=O)N[C@@H](CCCNC(=N)N)C(=O)N[C@@H](CO)C(=O)N[C@@H](C)C(=O)NCCCC[C@H](NC(=O)[C@@H]1CSSC[C@H](NC(=O)[C@H](Cc2ccc3ccccc3c2)NC(=O)[C@H](CCCNC(=N)N)NC(=O)[C@@H](N)CCCNC(=N)N)C(=O)N[C@@H](Cc2ccc(O)cc2)C(=O)N[C@@H](CCCNC(=N)N)C(=O)N[C@@H](CCCCN)C(=O)N[C@H](CCCCN)C(=O)N2CCC[C@H]2C(=O)N[C@@H](Cc2ccc(O)cc2)C(=O)N[C@@H](CCCNC(=N)N)C(=O)N[C@@H](CCCNC(=N)N)C(=O)N1)C(=O)O	–
